Shown are actives, neighbours in structure and some others; about 0.44% of the full set was active somewhere.
PDI inh: inhibitors of human protein disulfide isomerase; P07237; 350,000 compounds, 0.052% hits; PDI insulin aggregation turbidity, A650, 90 min; inhibition, % at 10 µM;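 active = mean inhibition across replicates of 30% or more, whatever share of single replicates reach that level; inconclusive = mean inhibition below 30% while every single replicate reaches 30%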
Target sequence (P07237 whole entry, looked up): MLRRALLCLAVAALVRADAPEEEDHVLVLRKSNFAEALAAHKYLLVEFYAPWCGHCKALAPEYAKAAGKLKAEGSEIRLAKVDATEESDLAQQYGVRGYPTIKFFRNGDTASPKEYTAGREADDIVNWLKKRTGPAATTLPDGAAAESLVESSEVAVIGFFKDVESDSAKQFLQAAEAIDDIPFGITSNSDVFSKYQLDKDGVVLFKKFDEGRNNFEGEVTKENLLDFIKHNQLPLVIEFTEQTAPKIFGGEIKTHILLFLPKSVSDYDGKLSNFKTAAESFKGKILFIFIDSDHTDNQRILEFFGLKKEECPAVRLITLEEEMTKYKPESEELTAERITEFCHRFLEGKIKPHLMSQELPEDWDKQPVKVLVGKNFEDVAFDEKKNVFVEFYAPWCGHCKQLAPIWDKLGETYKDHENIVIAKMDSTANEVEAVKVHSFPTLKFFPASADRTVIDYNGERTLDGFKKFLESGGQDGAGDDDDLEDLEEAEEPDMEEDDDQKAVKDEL
S100A4 MyoIIA: inhibitors of human S100A4 binding to myosin IIA peptide. P26447. S100A4/TAMRA-MyoIIA peptide fluorescence polarization. inhibition, % at 10.7 µM. 360,000 compounds, 0.14% hits;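 active = mean inhibition of at least 70% across replicates, with every replicate also reaching that level; inconclusive = mean inhibition reaches 70% but some replicates fall short; inactive = mean inhibition below 70%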
Target sequence (P26447 whole entry, looked up): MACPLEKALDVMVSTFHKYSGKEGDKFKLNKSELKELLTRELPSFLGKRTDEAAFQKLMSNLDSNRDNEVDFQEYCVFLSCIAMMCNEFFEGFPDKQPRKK
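Test system: S100A4 monomer protein; Medium: HEPES pH 7.2 with CaCl2, KCl, NaCl, DTT, Triton; Probe or stimulus: TAMRA-labelled myosin IIA heavy-chain peptide probe, 5 nM; Doses: one dose per compound; Times: polarization read 5 min after assay mix addition, stable 5–60 min; Benchmarks: neutral control DMSO, positive control TFP.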
FN deposition inh: fibronectin deposition inhibition | 350,000 compounds, 0.086% hits | AH1F fibroblasts, Alexa488-fibronectin deposition fluorescence, overnight | inhibition, % at 12.6 µM | AID 743247;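 active = mean inhibition across replicates of 30% or more, regardless of how many single replicates reach that level; inconclusive = mean under 30% yet at least half of replicates reach 30%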
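Assay system: AH1F fibroblast monolayer, labelled fibronectin deposition. Amount: 10000 cells per well. Also added: labelled fibronectin 24 nM. Compound: single-point pinned compound. Incubation: cell attachment 1 h, compound and FN exposure overnight. Detection: fluorescence after three HBSS washes, excitation 485 nm, emission 525 nm. Read-out: inhibition of fibronectin deposition signal.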
ERp5 block: ERp5 (human) disulfide isomerase inhibition; ERp5 insulin aggregation, absorbance 650 nm, 90 min; inhibition, % at 9.99 µM; 350,000 compounds, 0.05% hits; Q15084;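 active = mean replicate inhibition above about 25%, with every replicate also reaching it, limit read from the data, passing the limit was not always enough; inconclusive = only one of those two criteria met; inactive = neither criterion met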
PglD DTNB: blocks C. jejuni PglD acetyltransferase activity; inhibition, % at 12.5 µM; 360,000 compounds, 0.098% hits; purified PglD enzyme, DTNB colorimetric CoA detection; in the data active = inhibition above about 16%, passing the limit was not always enough; inconclusive = no clear call, values can overlap the other calls
RAD54 inh: inhibitors of human RAD54 branch migration; Q92698; RAD54 Holliday junction branch migration, FAM/BHQ fluorescence; inhibition, % at 10.4 µM; 360,000 compounds, 0.14% hits;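 active = mean normalized replicate activity at least 40 and at least half of replicates scoring 40 or more; inconclusive = only one of the two criteria met; inactive = mean below 40 and under half of replicates reaching 40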;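 also: inhibitors cause a drop in the FAM fluorescence signal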
Rad54 DNA ctr: DNA binding artifact in Rad54 counter-screen; shares compounds with RAD54 inh; Acridine orange-DNA displacement, fluorescence polarization, 20 min; AC50, µM (series often up to 35 µM); 460 compounds, 8% hits;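 active = signal drop giving an AC50 within twice the top valid tested concentration of each sample, actives reach about 35 µM in these data; inactive = activity opposite to expected, plus the rest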;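 also: polarization loss reports compound binding to salmon sperm DNA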
Numbers stand for hits; - = inactive; ? = inconclusive; . = no result shown.

SMILES | PDI inh | S100A4 MyoIIA | FN deposition inh | ERp5 block | PglD DTNB | RAD54 inh | Rad54 DNA ctr
CCN(CC)S(=O)(=O)c1ccc(Cl)c(C(=O)Nc2nnc(C)s2)c1 | - | . | - | . | - | ? | -
CN(C)CCSc1nc(N)c2c3c(sc2n1)CN(C)CC3 | - | . | . | . | - | 74.9 | -
CC1=C(SCc2ccccc2)C(=O)c2ccccc2C1=O | - | - | . | - | - | - | .
CC(C)(C)OC(=O)N[C@@H](Cc1c[nH]c2ccccc12)c1nnc(SCC(N)=O)o1 | - | . | - | . | - | - | .
COc1cc2ccccc2cc1C(=O)N(CCN(C)C)c1nc2c(OC)ccc(OC)c2s1 | - | - | - | - | - | 60 | -
O=C(Nc1ccc(C(F)(F)F)cc1)N[C@H]1CC[C@H](CCn2cc(C3(O)CCCC3)nn2)O[C@H]1CO | . | - | . | - | - | - | .
Cc1ccc(-c2ccc3c(c2)O[C@H](CN(C)Cc2ccncc2)[C@H](C)CN([C@H](C)CO)S3(=O)=O)cc1 | . | - | - | - | - | - | .
CCOc1cc2nc(-c3ccc(OC)c(OC)c3)nc(NCCCN3CCOCC3)c2cc1OC | - | . | - | . | - | 85 | -
CCCN1[C@@H]2c3ccc(-c4ccccc4F)c(=O)n3C[C@@H]2[C@@H](CO)[C@@H]1C(=O)N1CCCCC1 | . | - | . | - | - | - | .
c1ccc2c(c1)[nH]c1c(N3CCN(C4CCCCC4)CC3)ncnc12 | - | . | - | . | - | ? | -
Cc1cccn2c(=O)c3cc(C(=O)NCC4CCCO4)c(=N)n(C4CCCCC4)c3nc12 (stereo unspecified) | - | - | - | - | - | ? | -
CN1C(=O)c2cc(NC(=O)c3ccc(F)cc3)ccc2OC[C@@H]2O[C@H](CC(=O)O)CC[C@H]21 | . | - | - | - | - | - | .
Cc1cccc2cc3c(N)c(C#N)sc3nc12 | - | . | - | . | - | 70.5 | -
CN(C)c1cc(NC(=O)CNC(C)(C)C)c2ccccc2n1 | - | - | - | - | - | 76.0 | -
CCN(CC)CCOc1c(Br)ccc2c1sc1nc3n(c(=O)c12)CCC3 | - | . | - | . | - | 85.6 | -
CC1CCN(CCCNC(=O)c2cc3c(=O)n(C)c4ccccc4c3n2C)CC1 | . | - | - | - | - | 59.4 | -
O=S(=O)(N[C@@H]1CC[C@@H](CCn2cc(-c3ccccn3)nn2)O[C@@H]1CO)c1cccc(F)c1 | . | - | - | - | - | - | .
CCCCN(C)CCNC(=O)c1cc2c(-c3cccc(OC)c3)nn(C)c2s1 | - | - | - | - | - | 72 | -
CCN1CCN(c2cc(C)c3cc(NC(=S)N4CCCC(C)C4)ccc3n2)CC1 (stereo unspecified) | - | - | - | - | - | 63 | -
COc1ccc(OC)c(Nc2nc(C3CC3)nc3c2nnn3Cc2ccccc2)c1 | - | . | . | . | . | . | .
CCN(CC)CCN1CCN(c2cncc(-c3cccc(N)c3)n2)CC1 | - | - | - | - | - | 73 | -
O=C(C1CCCC1)N1CC(=O)N2[C@H](CO)[C@H](c3ccc(C#Cc4cccc(F)c4)cc3)[C@@H]2C1 | . | - | - | - | . | . | .
CCCN(CCC)CCCNC(=O)c1cc2c(=O)[nH]c3ccccc3c2s1 | - | - | - | - | - | 51 | -
CCCCN(CC)CCCNC(=O)c1cc2c(=O)n(C)c3ccccc3c2n1C | . | - | - | - | - | 61.3 | -
O=C(Nc1ccc(Nc2ccncc2)cc1)c1ccc(Nc2ccnc3ccc([N+](=O)[O-])cc23)cc1 | - | - | - | - | - | 128 | -
SMILES | PDI inh | S100A4 MyoIIA | FN deposition inh | ERp5 block | PglD DTNB | RAD54 inh | Rad54 DNA ctr
CC(C)NC(=O)N[C@H]1CC[C@H](CC(=O)NCc2ccc(Oc3ccccc3)cc2)O[C@H]1CO | . | - | - | - | - | - | .
C[C@@H]1CN([C@@H](C)CO)C(=O)c2cc(-c3cccnc3)cnc2O[C@@H]1CN(C)C(=O)c1ccccc1F | . | - | . | - | - | - | .
CO[C@H]1CN(C)C(=O)c2ccc(NS(=O)(=O)c3ccc(Cl)cc3)cc2OC[C@@H](C)NC[C@H]1C | . | . | - | - | - | - | .
CC(=O)Nc1cc(-c2cccc(C(=O)NCCN(C)C)c2)cn2c(-c3ccc(F)c(Cl)c3)cnc12 | - | - | - | - | - | - | .
CC=Cc1ccc2n(c1=O)C[C@H]1[C@H](CO)[C@@H](C(=O)N3CCc4ccccc4C3)[C@@H]2N1Cc1ccncc1 (mixture of isomers) | . | - | . | - | - | - | .
CO[C@H]1CN(C)C(=O)c2ccc(NC(=O)c3ccccc3)cc2OC[C@H](C)NC[C@@H]1C | . | - | - | - | . | . | .
O=C(N/N=C/c1cccs1)c1cccc(S(=O)(=O)Nc2ccc(Cl)cc2)c1 | - | - | - | - | . | . | .
CC(C)NC(=O)N(C)C[C@H]1Oc2cc(-c3cccnc3)ccc2S(=O)(=O)N([C@H](C)CO)C[C@H]1C | . | - | - | - | - | - | .
C[C@H](CO)N1C[C@H](C)[C@@H](CN(C)CC2CCCCC2)Oc2ccc(NC(=O)NC3CCCCC3)cc2CC1=O | . | - | . | - | - | - | .
O=C(CCl)Nc1ccccc1Sc1ccc(Cl)cc1 | 49.9 | . | - | . | - | - | .
COc1ccc2c3c(n(C)c2c1)[C@@H](CO)N(C(=O)Nc1ccc(F)cc1)CC31CCN(S(=O)(=O)c2cn(C)cn2)CC1 | . | - | . | - | . | . | .
COc1ccc(Nc2cc(C)nc3ccc(OC)cc23)cc1 | - | - | - | - | - | 64 | -
COc1cccc(-c2ccc([C@@H]3[C@H]4CN(C(=O)C5CCC5)CC(=O)N4[C@H]3CO)cc2)c1 | . | - | - | - | . | . | .
Cc1sc(NC(=O)c2sc3nc4c(C)cccc4cc3c2N)c(C#N)c1C | - | . | . | . | - | - | .
Cc1ccc2nc3c(c(Nc4ccc(O)cc4)c2c1)CCC3 | - | - | - | - | - | 67 | -
CO[C@H]1CN(C)C(=O)c2ccc(NC(C)=O)cc2OC[C@H](C)N(C(=O)CC2CC2)C[C@@H]1C | . | - | - | - | . | . | .
CCOCCCn1c(=N)c(C(=O)NCCN2CCOCC2)cc2c(=O)n3cccc(C)c3nc21 | - | . | . | . | - | 69 | -
O=C(CN1CCCCC1)n1c2ccccc2c2ccccc21 | - | - | - | - | - | 100 | -
Cn1c(C(=O)NCCCN2CCOCC2)cc2c(=O)n(C)c3ccccc3c21 | . | - | - | - | - | ? | -
CCn1c(=O)c2cc(C(=O)NCCN(C)C)sc2c2ccccc21 | - | - | - | - | - | 53 | -
C[C@@H]1CN([C@@H](C)CO)C(=O)c2cc(NC(=O)CCC(F)(F)F)ccc2O[C@@H](C)CCCCO[C@@H]1CN(C)C(=O)Nc1ccc(F)cc1 | . | - | - | - | - | - | .

Screens as filed in PubChem.
